pEC50, pIC50: −log10 of the molar value. Values after ≈ are worked out from the molar mass of the structure shown. Active and inactive are the calls of the source.
Tests used:
Homo sapiens = organism: Homo sapiens; test: Selectivity for human CB2 receptor over human CB1 receptor
[1] = Solubility in water at 25 degC; type: physicochemical
Method in brief: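 Excess compound shaken in water at room temperature for 24 h, then centrifuged for 10 min at 25 °C. Supernatant diluted in 50% aqueous acetonitrile and quantified by reversed-phase HPLC with UV detection at 230 nm.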

Cannabinoid receptor 2 [2] = target: T1, Cannabinoid receptor 2 (Homo sapiens, UniProt P34972); test: Binding affinity to CB2 receptor
Cannabinoid receptor 2 [3] = target: T1, Cannabinoid receptor 2; test: Displacement of [3H]CP-55940 from human recombinant CB2 receptor expressed in CHO cells; type: cell-based
Cannabinoid receptor 2 [4] = target: T1, Cannabinoid receptor 2; test: Agonist activity at human recombinant CB2 receptor expressed in CHO cells by [35S]GTP-gamma-S binding assay; type: functional, cell-based
Method in brief: (§1)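 Membranes from CHO cells expressing human CB2 (5 µg/well) in Hepes buffer pH 7.4 with 100 mM NaCl, 3 mM MgCl2, 0.2% BSA, 3 µM GDP and 30 µg/mL saponin. Preincubated with compound for 30 min at 30 °C, then 0.1 nM [35S]GTPγS added for a further 30 min at 30 °C. Filtered and counted. Nonspecific binding defined with 10 µM GTPγS.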

Cannabinoid receptor 1 [5] = target: T2, Cannabinoid receptor 1 (Homo sapiens, UniProt P21554); test: Displacement of [3H]CP-55940 from human recombinant CB1 receptor expressed in CHO cells; type: cell-based
Cannabinoid receptor 2 [6] = target: T1, Cannabinoid receptor 2; test: Agonist activity at human recombinant CB2 receptor expressed in CHO cells by [35S]GTP-gamma-S binding assay relative to CP-55940; type: functional, cell-based
Method in brief: as §1, with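 “GTPγS. Emax expressed relative to the maximal response to CP 55,940.” for “GTPγS.”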

Cannabinoid receptor 1 [7] = target: T2, Cannabinoid receptor 1; test: Binding affinity to CB1 receptor
Cannabinoid receptor 2 [8] = target: T1, Cannabinoid receptor 2; test: Agonist activity at CB2 receptor; type: functional
Method in brief: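 [³⁵S]GTPγS binding on membranes of CHO cells expressing human CB2. Buffer 20 mM Hepes, 100 mM NaCl, 3 mM MgCl2, 0.2% BSA, 3 µM GDP, 30 µg/mL saponin, pH 7.4. Membranes (5 µg/well) preincubated with compounds 30 min at 30 °C, then 0.1 nM [³⁵S]GTPγS added for 30 min at 30 °C. Filtration and scintillation counting; nonspecific binding with 10 µM GTPγS. EC50 derived; Emax relative to CP 55,940 maximum.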

Cannabinoid receptor 1 [9] = target: T2, Cannabinoid receptor 1; test: Agonist activity at CB1 receptor; type: functional
[10] = Metabolic stability in Sprague-Dawley rat liver microsomes after 15 mins; type: ADME, Microsome; settings: read-out: Stability
Method in brief: (§2)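 Compound at 5 µM final incubated for 15 min at 37 °C with human or rat liver microsomes (1.0 mg protein/mL) in phosphate buffer with KCl, pH 7.4, plus an NADPH-generating system. Stopped with DMSO, centrifuged, and the remaining compound measured by LC-MS/MS. Run in triplicate.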

Rattus norvegicus [11] = test: Reversal of mechanical hyperalgesia in Wistar rat at 10 mg/kg, po after 1 hr by Randall-Selitto test; type: functional, organism-based; set-up: dose 10 mg/kg
Method in brief: (§3)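 Male Wistar rats (200–220 g) given 0.1 mL of 20% yeast suspension into the right hind paw plantar surface. Control paw-withdrawal threshold read by algesiometer 2 h after yeast, then compound given orally in 5% gum arabic vehicle. Threshold re-read at 1 and 3 h. Result expressed as %MPE. Seven rats per group; Dunnett's test versus vehicle.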

[12] = Metabolic stability in human liver microsomes after 15 mins; type: ADME, Microsome; settings: read-out: Stability; method in brief: as §2
[13] = Plasma concentration in Sprague-Dawley rat at 10 mg/kg, po after 1.67 hrs; type: ADME, organism-based; set-up: dose 10 mg/kg, route oral
Method in brief: (§4)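 Male Sprague–Dawley rats, 7–8 weeks old, dosed orally at 10 mg/kg. Blood taken from the tail vein and plasma stored at -80 °C. Plasma protein-precipitated with acetonitrile/methanol (9:1) containing internal standard, then quantified by LC-MS/MS (ESI, positive MRM). LLOQ 1 ng/mL. Mean ± SD of three animals.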

[14] = Half life in Sprague-Dawley rat at 10 mg/kg, po; type: ADME, organism-based; set-up: dose 10 mg/kg, route oral; settings: in vivo; method in brief: as §4
[15] = AUC (0 to 8 hrs) in Sprague-Dawley rat at 10 mg/kg, po; type: ADME, organism-based; set-up: time < 8 hr, dose 10 mg/kg, route oral; settings: plasma
Rattus norvegicus [16] = test: Reversal of mechanical hyperalgesia in Wistar rat at 30mg/kg, po after 1 hr by Randall-Selitto test; type: functional, organism-based; method in brief: as §3
[17] = Tmax in Sprague-Dawley rat at 10 mg/kg, po; type: ADME, organism-based; set-up: dose 10 mg/kg, route oral; settings: in vivo; method in brief: as §4
Cannabinoid receptor 2 [18] = target: T3, Cannabinoid receptor 2 (Rattus norvegicus, UniProt Q9QZN9); test: Displacement of [3H]CP-55940 from […] receptor in Sprague-Dawley rat spleen membrane; type: cell membranes
T3 sequence (Q9QZN9 whole entry): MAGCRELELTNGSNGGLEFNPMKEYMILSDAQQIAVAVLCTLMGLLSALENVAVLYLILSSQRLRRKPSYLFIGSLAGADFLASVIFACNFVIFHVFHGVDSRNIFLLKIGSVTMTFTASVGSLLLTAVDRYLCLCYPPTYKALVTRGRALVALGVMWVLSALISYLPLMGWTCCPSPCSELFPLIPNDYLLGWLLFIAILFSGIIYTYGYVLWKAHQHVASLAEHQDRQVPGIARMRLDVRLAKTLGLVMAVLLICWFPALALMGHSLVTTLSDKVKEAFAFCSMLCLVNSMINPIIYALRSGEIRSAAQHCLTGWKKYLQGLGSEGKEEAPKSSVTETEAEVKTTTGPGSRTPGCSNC
Method in brief: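 Rat spleen membranes (100 µg/well) from male Sprague–Dawley rats in Tris-HCl buffer pH 7.4 with 5 mM EDTA, 5 mM MgCl2 and 0.2% BSA. Incubated with varying compound concentrations and 0.57 nM [3H]CP 55,940 at 25 °C for 120 min. Filtered and counted. Nonspecific binding defined with 2 µM CP 55,940.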

T1 sequence (P34972 whole entry): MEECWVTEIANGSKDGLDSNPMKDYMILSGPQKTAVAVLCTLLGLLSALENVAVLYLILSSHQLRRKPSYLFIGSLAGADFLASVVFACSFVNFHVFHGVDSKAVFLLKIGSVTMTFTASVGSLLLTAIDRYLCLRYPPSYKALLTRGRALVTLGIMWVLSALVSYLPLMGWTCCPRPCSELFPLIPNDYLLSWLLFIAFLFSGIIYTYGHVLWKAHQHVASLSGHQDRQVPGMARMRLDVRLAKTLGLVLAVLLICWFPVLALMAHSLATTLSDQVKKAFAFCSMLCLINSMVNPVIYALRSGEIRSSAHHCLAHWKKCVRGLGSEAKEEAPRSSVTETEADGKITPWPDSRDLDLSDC
T2 sequence (P21554 whole entry): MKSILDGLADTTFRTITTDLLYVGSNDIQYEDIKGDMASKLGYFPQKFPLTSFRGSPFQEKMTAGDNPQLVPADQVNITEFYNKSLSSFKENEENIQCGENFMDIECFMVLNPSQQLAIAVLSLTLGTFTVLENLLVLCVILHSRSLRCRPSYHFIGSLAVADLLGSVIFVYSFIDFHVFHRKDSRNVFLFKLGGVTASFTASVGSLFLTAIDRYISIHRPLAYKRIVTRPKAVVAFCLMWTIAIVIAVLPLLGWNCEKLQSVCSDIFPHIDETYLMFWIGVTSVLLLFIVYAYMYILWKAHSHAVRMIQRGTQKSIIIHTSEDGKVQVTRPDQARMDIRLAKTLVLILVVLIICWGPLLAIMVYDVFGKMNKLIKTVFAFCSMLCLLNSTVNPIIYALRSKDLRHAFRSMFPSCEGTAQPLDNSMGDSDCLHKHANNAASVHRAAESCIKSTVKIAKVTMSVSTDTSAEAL

`Cc1c(C(C)(C)C)s/c(=N\C(=O)c2cccc(C(F)(F)F)c2)n1CC1CC1` showed a Ratio IC50 (Homo sapiens) of 270 and a solubility [1] of less than 0.1 µg/mL.
With `CC1(C)C(C(=O)c2cn(CCN3CCOCC3)c3ccccc23)C1(C)C` the pIC50 (Cannabinoid receptor 2 [2]) was 9.11.
In the case of `Cn1c(C(C)(C)C)c/c(=N\C(=O)c2cccc(C(F)(F)F)c2)n1CC1CC1`, the pIC50 (Cannabinoid receptor 2 [3]) was 7.29.
Compound `CC(C)OCCn1/c(=N/C(=O)c2cccc(C(F)(F)F)c2F)cc(C(C)(C)C)n1C` has a pIC50 (Cannabinoid receptor 2 [3]) of 8.59, a pEC50 (Cannabinoid receptor 2 [4]) of 9.07 and a pIC50 (Cannabinoid receptor 1 [5]) of 6.12. It also gave an Emax (Cannabinoid receptor 2 [6]) of 76%.
With `CC(C)(C)c1c/c(=N\C(=O)c2cccc(C(F)(F)F)c2)n(CC2CC2)o1` the pIC50 (Cannabinoid receptor 2 [3]) was 7.34.
With `Cc1c(C(C)C)o/c(=N\C(=O)c2cccc(C(F)(F)F)c2)n1CC1CC1` the pIC50 (Cannabinoid receptor 2 [3]) was 7.62.
Compound `CC(C)(C)c1nn(CC2CC2)/c(=N/C(=O)c2cccc(C(F)(F)F)c2)s1` has a pIC50 (Cannabinoid receptor 2 [3]) of 6.52.
For `Cn1c(C(C)(C)C)c/c(=N\C(=O)c2cc(C(F)(F)F)ccc2F)n1CC1CC1`, the pIC50 (Cannabinoid receptor 2 [3]) was 7.64, the pEC50 (Cannabinoid receptor 2 [4]) was 8.06 and the pIC50 (Cannabinoid receptor 1 [5]) was 5.43. For the same compound, the Emax (Cannabinoid receptor 2 [6]) was 90%.
`Cn1c(C(C)(C)C)c/c(=N\C(=O)c2cccc(C(F)(F)F)c2F)n1CC1CCC1` gave a pIC50 (Cannabinoid receptor 2 [3]) of 8.77, a pEC50 (Cannabinoid receptor 2 [4]) of 9.49 and a pIC50 (Cannabinoid receptor 1 [5]) of 6.03. It also gave an Emax (Cannabinoid receptor 2 [6]) of 96%.
Compound `CN1CCCCC1Cn1cc(C(=O)c2cc([N+](=O)[O-])ccc2I)c2ccccc21` (stereo not given) has a pIC50 (Cannabinoid receptor 1 [7]) of 6.55 and a pIC50 (Cannabinoid receptor 2 [2]) of 8.47.
`O=C(NCC1CCOCC1)c1cnc(Nc2ccc(Cl)cc2Cl)nc1C(F)(F)F` [GW842166X] gave a pEC50 (Cannabinoid receptor 2 [8]) of 7.30 and a pEC50 (Cannabinoid receptor 1 [9]) of less than 4.52.
Work on `CC(C)(C)c1c/c(=N\C(=O)c2cccc(C(F)(F)F)c2)n(CC2CC2)s1` yielded a pIC50 (Cannabinoid receptor 2 [3]) of 8.02.
For `Cn1c(C(C)(C)C)c/c(=N\C(=O)c2cccc(C(F)(F)F)c2F)n1CC1CC1`, the remaining at 0.25 h [10] was 86%, the Activity (Rattus norvegicus [11]) was “Active” and the pIC50 (Cannabinoid receptor 2 [3]) was 8.54. The pEC50 (Cannabinoid receptor 2 [4]) was 8.74, the remaining at 0.25 h [12] was 92% and the Cmax [13] was 545 ng/mL. It also gave a Ratio IC50 (Homo sapiens) of 1400, a half-life [14] of 2.47 h and a solubility [1] of 59 µg/mL (≈ 148 µM). The AUC(0-t) at 8 h [15] was 2160 ng·h/mL, the Activity (Rattus norvegicus [16]) was “Active” and the Tmax [17] was 1.67 h. For the same compound, the pIC50 (Cannabinoid receptor 1 [5]) was 5.40, the Emax (Cannabinoid receptor 2 [6]) was 85% and the pIC50 (Cannabinoid receptor 2 [18]) was 8.85.
`Cn1c(C(C)(C)C)c/c(=N\C(=O)c2cccc(C(F)(F)F)c2F)n1CC1CCCC1` showed a pEC50 (Cannabinoid receptor 2 [4]) of 9.10, a pIC50 (Cannabinoid receptor 1 [5]) of 6.09 and an Emax (Cannabinoid receptor 2 [6]) of 67%.
With `CCOCCn1/c(=N/C(=O)c2cccc(C(F)(F)F)c2F)cc(C(C)(C)C)n1C` the pIC50 (Cannabinoid receptor 2 [3]) was 8.43, the pEC50 (Cannabinoid receptor 2 [4]) was 8.96 and the pIC50 (Cannabinoid receptor 1 [5]) was 6.06. For the same compound, the Emax (Cannabinoid receptor 2 [6]) was 82%.
For `Cn1c(C(C)(C)C)c/c(=N\C(=O)c2cccc(C(F)(F)F)c2Cl)n1CC1CC1`, the pIC50 (Cannabinoid receptor 2 [3]) was 8.43, the pEC50 (Cannabinoid receptor 2 [4]) was 8.82 and the pIC50 (Cannabinoid receptor 1 [5]) was 5.66. It also gave an Emax (Cannabinoid receptor 2 [6]) of 82%.
Compound `Cc1c(C(=O)/N=c2\cc(C(C)(C)C)n(C)n2CC2CC2)cccc1C(F)(F)F` has a pIC50 (Cannabinoid receptor 2 [3]) of 7.96, a pEC50 (Cannabinoid receptor 2 [4]) of 8.36 and a pIC50 (Cannabinoid receptor 1 [5]) of 5.89. It also gave an Emax (Cannabinoid receptor 2 [6]) of 73%.
For `Cc1ccc(C(F)(F)F)cc1C(=O)/N=c1\cc(C(C)(C)C)n(C)n1CC1CC1`, the pIC50 (Cannabinoid receptor 2 [3]) was 7.06.
